Data set [1] is described as follows: Clearance in rat at 3 mg/kg, po and 1 mg/kg, iv. The class given is ADME, organism-based. Conditions: in vivo. A digest of the protocol: (§1)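 Rats dosed 3 mg/kg orally and 1 mg/kg intravenously; PK parameters derived from whole-blood concentrations. Normalized oral AUC given in μM·h·kg/mg, clearance in mL/min/kg, plus half-life and oral bioavailability.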
For data set [2], the system named is Rattus norvegicus. Kind of data set: Normalized AUC in rat whole blood at 3 mg/kg, po. The class given is ADME, organism-based. Further details: dose 3 mg/kg, route oral. Conditions: in vivo. A digest of the protocol: as §1
Data set [3] is described as follows: Metabolic stability in human liver microsomes assessed as compound remaining at 10 uM after 1 hr in presence of NADPH. The class given is ADME. Conditions: read-out: Stability. A digest of the protocol:
(§2)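 Liver microsomes (rat or human) incubated with compound and NADPH for 1 h; percent of parent remaining. Table footnote gives 10 μM compound, 1 mM NADPH, 1 mg/mL protein; text gives 1 μM substrate, 1 mg/mL protein.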
On the technique in general: Liver microsomes are vesicles of endoplasmic reticulum, rich in cytochrome P450 enzymes.

The nature of data set [4]: Metabolic stability in rat liver microsomes assessed as compound remaining at 10 uM after 1 hr in presence of NADPH. The class given is ADME. Particulars: read-out: Stability. The essentials:
as §2

Data set [5] concerns Rattus norvegicus. Kind of data set: Antinociceptive activity in rat inflammatory pain model assessed as reversal of CFA-induced mechanical allodynia at 30 mg/kg, po after 3 hrs. The class given is functional. The essentials: (§3)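 Rats given intraplantar complete Freund's adjuvant in the hind paws to induce inflammatory pain; mechanical allodynia assessed 1 and 3 h after a single oral dose. Percent reversal per rat calculated as (postdose − predose)/(preinjury − predose), averaged over n = 6 rats.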

The test system of data set [6] is Rattus norvegicus. Kind of data set: Antinociceptive activity in rat inflammatory pain model assessed as reversal of CFA-induced mechanical allodynia at 10 mg/kg, po after 3 hrs. The class given is functional. The essentials:
as §3

For a further data set, the target named is MDR1 (ABCB1) (Homo sapiens, UniProt P08183). Briefly: Activity at human MDR1 expressed in MDCK2 cells assessed as apparent permeability by LC/MS/MS analysis. The class given is ADME, cell-based, MDCK-II. Conditions: MDCK-MDR1.
Chain of MDR1 (ABCB1) (P08183 whole entry): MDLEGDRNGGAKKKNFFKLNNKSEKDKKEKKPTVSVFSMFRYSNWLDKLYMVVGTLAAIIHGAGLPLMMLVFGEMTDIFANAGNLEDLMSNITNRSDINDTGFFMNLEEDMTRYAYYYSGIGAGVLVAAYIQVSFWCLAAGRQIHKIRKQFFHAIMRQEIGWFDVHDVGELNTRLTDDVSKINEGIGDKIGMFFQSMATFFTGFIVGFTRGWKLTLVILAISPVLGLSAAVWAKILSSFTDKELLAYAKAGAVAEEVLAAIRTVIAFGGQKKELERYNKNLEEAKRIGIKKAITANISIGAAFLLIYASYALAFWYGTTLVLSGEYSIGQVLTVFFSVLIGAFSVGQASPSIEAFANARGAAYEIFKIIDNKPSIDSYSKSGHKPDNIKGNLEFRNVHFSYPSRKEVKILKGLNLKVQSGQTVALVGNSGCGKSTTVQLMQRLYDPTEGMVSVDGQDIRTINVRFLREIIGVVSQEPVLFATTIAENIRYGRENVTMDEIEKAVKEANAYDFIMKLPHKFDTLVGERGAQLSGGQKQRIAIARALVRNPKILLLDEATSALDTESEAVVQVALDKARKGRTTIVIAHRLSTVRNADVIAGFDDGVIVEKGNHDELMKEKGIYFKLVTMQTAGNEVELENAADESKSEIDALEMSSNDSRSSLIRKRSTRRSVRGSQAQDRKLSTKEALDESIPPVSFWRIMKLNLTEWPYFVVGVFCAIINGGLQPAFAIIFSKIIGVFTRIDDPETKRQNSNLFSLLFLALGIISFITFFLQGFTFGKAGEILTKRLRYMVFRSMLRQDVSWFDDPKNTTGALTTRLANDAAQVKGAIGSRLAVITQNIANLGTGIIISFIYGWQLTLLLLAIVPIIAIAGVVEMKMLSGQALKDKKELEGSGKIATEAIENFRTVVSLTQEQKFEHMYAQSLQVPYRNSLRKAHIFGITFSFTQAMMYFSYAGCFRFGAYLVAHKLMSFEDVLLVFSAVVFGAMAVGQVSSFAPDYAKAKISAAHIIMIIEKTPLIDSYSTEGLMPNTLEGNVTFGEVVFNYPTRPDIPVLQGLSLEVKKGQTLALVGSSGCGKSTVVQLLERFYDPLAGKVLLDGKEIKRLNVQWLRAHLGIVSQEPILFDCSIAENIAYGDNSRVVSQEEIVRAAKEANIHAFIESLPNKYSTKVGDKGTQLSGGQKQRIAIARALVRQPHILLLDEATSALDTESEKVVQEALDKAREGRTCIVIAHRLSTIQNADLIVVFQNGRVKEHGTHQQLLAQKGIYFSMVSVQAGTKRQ
In data set [7] the target is T1, Nuclear receptor subfamily 1 group I member 2 (Homo sapiens, UniProt O75469).
T1 sequence (O75469 whole entry): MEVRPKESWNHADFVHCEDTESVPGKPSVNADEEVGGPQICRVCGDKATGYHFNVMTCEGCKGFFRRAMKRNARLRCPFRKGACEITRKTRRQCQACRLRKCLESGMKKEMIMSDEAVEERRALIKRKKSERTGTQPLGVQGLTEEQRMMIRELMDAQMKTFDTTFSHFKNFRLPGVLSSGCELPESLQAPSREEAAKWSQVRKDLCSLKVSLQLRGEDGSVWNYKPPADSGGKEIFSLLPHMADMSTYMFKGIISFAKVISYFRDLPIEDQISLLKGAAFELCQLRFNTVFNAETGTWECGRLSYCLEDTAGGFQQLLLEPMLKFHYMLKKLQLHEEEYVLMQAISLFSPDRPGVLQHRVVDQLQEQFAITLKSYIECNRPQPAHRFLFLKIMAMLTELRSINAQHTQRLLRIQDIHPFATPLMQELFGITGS
Kind of data set: Activation of PXR (unknown origin).

Data set [8] concerns the target Voltage-dependent N-type calcium channel subunit alpha-1B (Homo sapiens, UniProt Q00975). Briefly: Inhibition of Cav2.2-mediated calcium influx in HEK cells by FLIPR assay. The class given is cell-based, HEK293. The essentials: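 Cav2.2 calcium-influx FLIPR assay; compounds screened for percent inhibition at single concentration, active ones titrated for IC50; values averaged over n ≥ 3.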

In data set [9] the test system is Rattus norvegicus. Kind of data set: Antinociceptive activity in rat inflammatory pain model assessed as reversal of CFA-induced mechanical allodynia at 10 mg/kg, po after 1 hr. The class given is functional. A digest of the protocol: as §3
Data set [10] is described as follows: Fraction unbound in 100% rat plasma. The class given is ADME, cell-free. A digest of the protocol:
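Unbound fraction measured in 100% rat plasma.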

For the next data set, the target named is Cytochrome P450 3A4 (Homo sapiens, UniProt P08684). Kind of data set: Inhibition of CYP3A4 (unknown origin). The class given is ADME.
Chain of Cytochrome P450 3A4 (P08684 whole entry): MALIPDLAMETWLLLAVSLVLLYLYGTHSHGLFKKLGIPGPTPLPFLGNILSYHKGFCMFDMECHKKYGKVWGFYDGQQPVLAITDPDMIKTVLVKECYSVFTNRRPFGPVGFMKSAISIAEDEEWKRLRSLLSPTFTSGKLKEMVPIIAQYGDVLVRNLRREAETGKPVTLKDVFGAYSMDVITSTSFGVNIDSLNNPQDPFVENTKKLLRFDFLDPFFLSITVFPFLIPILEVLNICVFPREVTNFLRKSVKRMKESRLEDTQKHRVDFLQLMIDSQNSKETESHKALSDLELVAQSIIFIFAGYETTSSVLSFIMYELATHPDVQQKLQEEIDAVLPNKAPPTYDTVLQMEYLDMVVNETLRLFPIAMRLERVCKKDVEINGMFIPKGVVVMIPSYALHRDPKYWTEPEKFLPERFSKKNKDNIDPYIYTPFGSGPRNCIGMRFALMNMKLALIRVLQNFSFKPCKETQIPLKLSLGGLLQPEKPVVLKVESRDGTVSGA
Data set [11] has as its system Rattus norvegicus. Kind of data set: Antinociceptive activity in rat inflammatory pain model assessed as reversal of CFA-induced mechanical allodynia at 30 mg/kg, po after 1 hr. The class given is functional. The essentials: as §3
Data set [12] is described as follows: Oral bioavailability in rat at 3 mg/kg. The class given is ADME, organism-based. Conditions: in vivo. The essentials:
as §1

Data set [13] can be described thus: Half life in rat at 3 mg/kg, po and 1 mg/kg, iv. The class given is ADME, organism-based. Particulars: in vivo. The essentials:
as §1

Chain of Voltage-dependent N-type calcium channel subunit alpha-1B (Q00975 whole entry): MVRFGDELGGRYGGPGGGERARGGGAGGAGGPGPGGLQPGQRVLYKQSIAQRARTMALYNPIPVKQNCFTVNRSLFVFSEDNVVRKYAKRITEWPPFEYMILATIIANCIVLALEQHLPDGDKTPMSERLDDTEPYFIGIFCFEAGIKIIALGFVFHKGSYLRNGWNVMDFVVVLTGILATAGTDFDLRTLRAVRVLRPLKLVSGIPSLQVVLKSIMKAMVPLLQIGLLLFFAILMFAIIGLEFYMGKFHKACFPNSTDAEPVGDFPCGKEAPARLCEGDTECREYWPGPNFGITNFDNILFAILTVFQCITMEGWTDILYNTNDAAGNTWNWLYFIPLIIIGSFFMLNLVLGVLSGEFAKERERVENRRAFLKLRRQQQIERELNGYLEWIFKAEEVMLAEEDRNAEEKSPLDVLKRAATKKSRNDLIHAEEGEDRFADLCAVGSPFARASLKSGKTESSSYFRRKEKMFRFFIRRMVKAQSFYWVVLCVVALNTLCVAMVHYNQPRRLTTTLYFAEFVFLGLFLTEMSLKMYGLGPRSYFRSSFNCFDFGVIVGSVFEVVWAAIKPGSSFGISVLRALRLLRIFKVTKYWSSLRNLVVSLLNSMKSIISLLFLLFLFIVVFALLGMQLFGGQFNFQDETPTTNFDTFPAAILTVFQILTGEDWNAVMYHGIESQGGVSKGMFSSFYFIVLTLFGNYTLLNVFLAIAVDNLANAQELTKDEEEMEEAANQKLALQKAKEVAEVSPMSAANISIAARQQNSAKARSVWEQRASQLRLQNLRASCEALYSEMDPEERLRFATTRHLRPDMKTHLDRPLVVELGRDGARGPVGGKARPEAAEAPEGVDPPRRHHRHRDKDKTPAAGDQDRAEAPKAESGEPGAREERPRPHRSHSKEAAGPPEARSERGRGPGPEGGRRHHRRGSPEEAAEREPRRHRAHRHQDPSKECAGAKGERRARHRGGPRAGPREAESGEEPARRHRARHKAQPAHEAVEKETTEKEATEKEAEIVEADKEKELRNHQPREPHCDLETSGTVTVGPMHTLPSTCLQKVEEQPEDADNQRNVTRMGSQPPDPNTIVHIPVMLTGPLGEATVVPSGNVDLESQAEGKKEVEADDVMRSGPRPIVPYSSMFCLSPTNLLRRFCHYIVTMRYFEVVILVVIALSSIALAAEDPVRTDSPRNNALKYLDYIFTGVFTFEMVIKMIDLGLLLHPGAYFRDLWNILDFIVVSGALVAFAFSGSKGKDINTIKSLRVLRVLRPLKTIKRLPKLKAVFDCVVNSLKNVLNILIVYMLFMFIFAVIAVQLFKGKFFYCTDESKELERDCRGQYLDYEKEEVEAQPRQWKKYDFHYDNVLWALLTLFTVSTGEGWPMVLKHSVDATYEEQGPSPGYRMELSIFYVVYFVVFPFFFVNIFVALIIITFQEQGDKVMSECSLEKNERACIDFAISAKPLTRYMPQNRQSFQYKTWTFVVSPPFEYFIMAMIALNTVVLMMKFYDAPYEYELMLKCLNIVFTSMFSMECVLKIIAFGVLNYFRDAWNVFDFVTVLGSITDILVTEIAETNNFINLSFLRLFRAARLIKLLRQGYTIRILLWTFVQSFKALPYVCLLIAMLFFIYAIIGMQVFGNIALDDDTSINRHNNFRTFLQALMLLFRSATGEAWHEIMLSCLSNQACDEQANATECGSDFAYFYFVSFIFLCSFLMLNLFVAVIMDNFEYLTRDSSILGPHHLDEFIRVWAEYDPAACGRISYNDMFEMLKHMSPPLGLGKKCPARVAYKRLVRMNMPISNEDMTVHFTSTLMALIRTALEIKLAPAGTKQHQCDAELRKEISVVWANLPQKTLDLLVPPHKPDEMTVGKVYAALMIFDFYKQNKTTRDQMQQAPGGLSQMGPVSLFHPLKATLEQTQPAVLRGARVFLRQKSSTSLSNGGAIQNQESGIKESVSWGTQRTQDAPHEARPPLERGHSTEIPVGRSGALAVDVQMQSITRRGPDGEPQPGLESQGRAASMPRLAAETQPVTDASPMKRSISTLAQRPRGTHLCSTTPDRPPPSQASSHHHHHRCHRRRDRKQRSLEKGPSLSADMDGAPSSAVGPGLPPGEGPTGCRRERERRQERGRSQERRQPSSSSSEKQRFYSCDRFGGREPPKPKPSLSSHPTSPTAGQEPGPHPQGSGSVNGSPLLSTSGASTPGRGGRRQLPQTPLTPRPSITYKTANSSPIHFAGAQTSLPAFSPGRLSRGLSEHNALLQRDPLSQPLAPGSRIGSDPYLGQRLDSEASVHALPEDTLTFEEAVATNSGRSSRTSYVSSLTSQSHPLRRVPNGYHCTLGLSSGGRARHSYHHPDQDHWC

Usually Papp stands for a coefficient for how fast a substance crosses the barrier. One may read the EC50 as the concentration that produces a half-maximal response. The low end stands for higher potency in that assay, the high end for lower potency in that assay. What is called IC50 is the concentration that gives 50% inhibition. Usually fraction unbound stands for the share of the substance not bound to proteins or other matrix. One may read the bioavailability as dose-corrected exposure relative to a reference, in per cent. A high value points to good availability. Compound `CC(C)(C1CCN(C(=O)c2cc(F)ccc2S(C)(=O)=O)CC1)S(=O)(=O)c1cccc(C(F)(F)F)c1` came in with a clearance in data set [1] of 29 mL/min/kg. Further, the AUC/dose in the data set on Rattus norvegicus [2] came to 0.27 µM·kg·h/mg. For the same compound, the remaining at 1 h, 10 µM is 64% in data set [3] and 68% in data set [4]. For the same compound, the Efficacy was determined as 54% in the data set with Rattus norvegicus [5], 49% in the data set with Rattus norvegicus [6], 36% with Rattus norvegicus [9] and 57% in the data set with Rattus norvegicus [11]. In addition, at MDR1 (ABCB1), the Papp was 35 ×10⁻⁶ cm/s. For the same compound, in data set [7], a half-maximal response (EC50) required 2500 nM. Besides, the IC50 in [8] was found to be 510 nM; against Cytochrome P450 3A4, 10000 nM. The compound further displayed a fraction unbound in [10] of 0.068. Moreover, the bioavailability in data set [12] is 24%.
The term half-life denotes the time needed for the level to fall by half in the phase considered. In [1], `CC(C)(C1CCN(C(=O)c2ccc(S(C)(=O)=O)cc2OC(F)(F)F)CC1)S(=O)(=O)c1cccc(C(F)(F)F)c1` came in with a clearance of 27 mL/min/kg. Besides, the AUC/dose in the data set with Rattus norvegicus [2] amounted to 0.97 µM·kg·h/mg. Further, the results for the remaining at 1 h, 10 µM in data set [3] and in [4] were 62% and 73%, respectively. For the same compound, the half-life in [13] is 2.3 h. In addition, the Efficacy with Rattus norvegicus [6] stood at 30%; in the data set with Rattus norvegicus [9] it was 21%. Moreover, the Papp at MDR1 (ABCB1) came to 35 ×10⁻⁶ cm/s. In data set [7], this compound returned an EC50 greater than 30000 nM. Also, the IC50 in data set [8] worked out at 92 nM. This compound also gave a fraction unbound in data set [10] of 0.013. In addition, the bioavailability in data set [12] was 95%.

The values are drawn from ChEMBL document CHEMBL3091454, “Improved Cav2.2 Channel Inhibitors through a gem-Dimethylsulfone Bioisostere Replacement of a Labile Sulfonamide” (ACS Med Chem Lett, 2013).
